In ChEMBL document CHEMBL1123716, “Synthesis and tumor uptake of 5-halo-1-(2'-fluoro-2'-deoxy-beta-D-ribofuranosyl)[2-14C]uracils” (J Med Chem, 1987):
Each block holds one compound with its values, some of them ahead of it.

How the values were obtained:
Mus musculus [1] = experiment: Radioactive constituent of 5-fluorouracil in urine at 8 hr time interval after intravenous injection into BDF1 female mice bearing lewis lung tumor; format: ADME, organism-based; conditions: in vivo
Outline: (§1)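 Radiolabeled nucleoside given in normal saline by tail vein, 23–193 kBq per mouse, to female BDF1 mice (18–20 g) carrying transplanted Lewis lung tumor. Urine was collected when the animals were killed. Components were identified by reverse-phase HPLC with UV at 256 nm on urine spiked with reference compounds, matched to liquid scintillation counts of the eluate. Each is reported as a percent of total urine radioactivity.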

Mus musculus [2] = experiment: Tissue distribution in BDF1 female mice bearing an implanted lewis lung tumor after intravenous injection in stomach at 0.25 h.; format: ADME, organism-based; conditions: in vivo
Outline: (§2)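 Female BDF₁ mice (18–20 g) carrying transplanted Lewis lung tumor received 23–193 kBq of the [2-¹⁴C]-labeled nucleoside in normal saline via tail vein. The compound was stored as a dry film and reconstituted just before use. Animals were killed at set times, and tissue ¹⁴C was measured by combustion and liquid scintillation. Values are mean ± SD % injected dose per gram of wet tissue, n = 6.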

Mus musculus [3] = experiment: Tissue distribution in BDF1 female mice bearing an implanted lewis lung tumor after intravenous injection in stomach at 0.5 h.; format: ADME, organism-based; conditions: in vivo; outline: as §2
Mus musculus [4] = experiment: Radioactive constituent of other in urine at 0.5 hr time interval after intravenous injection into BDF1 female mice bearing lewis lung tumor; format: ADME, organism-based; conditions: in vivo; outline: as §1
Mus musculus [5] = experiment: Radioactive constituent of uracil in urine at 4 hr time interval after intravenous injection into BDF1 female mice bearing lewis lung tumor; format: ADME, organism-based; conditions: in vivo; outline: as §1
[6] = Total urine activity excreted at 4 hr was estimated from the measurement of loss of tissue activity; format: ADME, tissue-based
Mus musculus [7] = experiment: Radioactive constituent of other in urine at 8 hr time interval after intravenous injection into BDF1 female mice bearing lewis lung tumor; format: ADME, organism-based; conditions: in vivo; outline: as §1
Mus musculus [8] = experiment: Tissue distribution in BDF1 female mice bearing an implanted lewis lung tumor after intravenous injection in tumor at 1 h.; format: ADME, organism-based; conditions: in vivo
Outline: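 Female BDF1 mice (18–20 g) carrying a transplanted Lewis lung tumor were given 23–193 kBq of the [2-14C]-labelled nucleoside in normal saline by tail vein. Animals were killed at set times. Tissue 14C was counted by liquid scintillation, after combustion or directly. Values are percent of injected dose per gram wet tissue, as mean ± standard deviation of six animals.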

Mus musculus [9] = experiment: Radioactive constituent of uracil in urine at 0.5 hr time interval after intravenous injection into BDF1 female mice bearing lewis lung tumor; format: ADME, organism-based; conditions: in vivo; outline: as §1
Mus musculus [10] = experiment: Radioactive constituent of 5-fluorouracil in urine at 0.5 hr time interval after intravenous injection into BDF1 female mice bearing lewis lung tumor; format: ADME, organism-based; conditions: in vivo; outline: as §1
Mus musculus [11] = experiment: Radioactive constituent in urine at 0.5 hr time interval after intravenous injection into BDF1 female mice bearing lewis lung tumor; format: ADME, organism-based; conditions: in vivo; outline: as §1
Mus musculus [12] = experiment: Tissue distribution in BDF1 female mice bearing an implanted lewis lung tumor after intravenous injection in skin at 0.25 h.; format: ADME, organism-based, Skin of body; conditions: in vivo; outline: as §2
Mus musculus [13] = experiment: Tissue distribution in BDF1 female mice bearing an implanted lewis lung tumor after intravenous injection in kidney at 0.25 h.; format: ADME, organism-based; conditions: in vivo
Outline: (§3)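 Female BDF1 mice (18–20 g) with implanted Lewis lung tumor received the 2-14C compound by tail vein, 23–193 kBq in normal saline, reconstituted from a dry film just before use. Animals were killed at set times and tissues taken for 14C counting by combustion and liquid scintillation. Values are percent injected dose per gram wet tissue, mean ± standard deviation, six animals.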

[14] = Total urine activity excreted at 8 hr was estimated from the measurement of loss of tissue activity; format: ADME, tissue-based
Mus musculus [15] = experiment: Tissue distribution in BDF1 female mice bearing an implanted lewis lung tumor after intravenous injection in skin at 2 h; format: ADME, organism-based, Skin of body; conditions: in vivo; outline: as §2
Mus musculus [16] = experiment: Radioactive constituent in urine at 4 hr time interval after intravenous injection into BDF1 female mice bearing lewis lung tumor; format: ADME, organism-based; conditions: in vivo; outline: as §1
Mus musculus [17] = experiment: Radioactive constituent of other in urine at 2 hr time interval after intravenous injection into BDF1 female mice bearing lewis lung tumor; format: ADME, organism-based; conditions: in vivo; outline: as §1
[18] = Total urine activity excreted at 0.5 hr was estimated from the measurement of loss of tissue activity; format: ADME, tissue-based
Mus musculus [19] = experiment: Radioactive constituent in urine at 8 hr time interval after intravenous injection into BDF1 female mice bearing lewis lung tumor; format: ADME, organism-based; conditions: in vivo; outline: as §1
Mus musculus [20] = experiment: Radioactive constituent of 5-fluorouracil in urine at 4 hr time interval after intravenous injection into BDF1 female mice bearing lewis lung tumor; format: ADME, organism-based; conditions: in vivo; outline: as §1
Mus musculus [21] = experiment: Radioactive constituent of uracil in urine at 8 hr time interval after intravenous injection into BDF1 female mice bearing lewis lung tumor; format: ADME, organism-based; conditions: in vivo; outline: as §1
Mus musculus [22] = experiment: Tissue distribution in BDF1 female mice bearing an implanted lewis lung tumor after intravenous injection in stomach at 0.5 h. Value in parentheses is organ to tumor ratio; format: ADME, organism-based; conditions: in vivo
Outline: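 Female BDF₁ mice (18–20 g) with implanted Lewis lung tumor were given 23–193 kBq of the [2-¹⁴C] nucleoside in normal saline by tail vein. Tissue ¹⁴C was counted by combustion and liquid scintillation, with n = 6 per time point. The organ-to-tumor ratio was derived from the % injected dose per gram of wet tissue in the organ and in the tumor.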

Mus musculus [23] = experiment: Tissue distribution in BDF1 female mice bearing an implanted lewis lung tumor after intravenous injection in skin at 0.25 h; format: ADME, organism-based, Skin of body; conditions: in vivo; outline: as §2
Mus musculus [24] = experiment: Tissue distribution in BDF1 female mice bearing an implanted lewis lung tumor after intravenous injection in skin at 2 h.; format: ADME, organism-based, Skin of body; conditions: in vivo; outline: as §2
Mus musculus [25] = experiment: Tissue distribution in BDF1 female mice bearing an implanted lewis lung tumor after intravenous injection in muscle at 0.25 h; format: ADME, organism-based; conditions: in vivo; outline: as §2
Mus musculus [26] = experiment: Tissue distribution in BDF1 female mice bearing an implanted lewis lung tumor after intravenous injection in bone at 0.25 h; format: ADME, organism-based; conditions: in vivo; outline: as §3
Mus musculus [27] = experiment: Tissue distribution in BDF1 female mice bearing an implanted lewis lung tumor after intravenous injection in spleen at 0.25 h; format: ADME, organism-based; conditions: in vivo; outline: as §2

Total radioactivity (Mus musculus [1]): 4.5%
Tissue distribution (Mus musculus [2]): 2.18
Tissue distribution (Mus musculus [3]): 0.96
Total radioactivity (Mus musculus [4]): 5%
Total radioactivity (Mus musculus [5]): 7.3%
Total urine activity [6]: 0.8%
Total radioactivity (Mus musculus [7]): 38.6%
Tissue distribution (Mus musculus [8]): 2.24
Total radioactivity (Mus musculus [9]): 1.4%
Total radioactivity (Mus musculus [10]): 2.1%
Total radioactivity (Mus musculus [11]): 90.7%
Tissue distribution (Mus musculus [12]): 3.3
Tissue distribution (Mus musculus [13]): 47.4
Total urine activity [14]: 0.2%
Tissue distribution (Mus musculus [15]): 0.06
Total radioactivity (Mus musculus [16]): 63.4%
Total radioactivity (Mus musculus [17]): 5.4%
Total urine activity [18]: 68%
Total radioactivity (Mus musculus [19]): 52.4%
Total radioactivity (Mus musculus [20]): 16.3%
Total radioactivity (Mus musculus [21]): 4.5%
Compound: O=c1[nH]c(=O)n([C@H]2O[C@@H](CO)[C@H](O)[C@H]2F)cc1F

Tissue distribution (Mus musculus [22]): 0.75
Tissue distribution (Mus musculus [23]): 2.24
Tissue distribution (Mus musculus [24]): 0.13
Tissue distribution (Mus musculus [25]): 1.48
Tissue distribution (Mus musculus [26]): 0.77
Tissue distribution (Mus musculus [27]): 2.12
Compound: O=c1[nH]c(=O)n([C@H]2O[C@@H](CO)[C@H](O)[C@H]2F)cc1Cl
